Laboratory results as given in ChEMBL document CHEMBL3739287, “Diversification of edaravone via palladium-catalyzed hydrazine cross-coupling: Applications against protein misfolding and oligomerization of beta-amyloid” (Bioorg Med Chem Lett, 2016).
pIC50: −log10 of the molar value.

Key:
[1] = molecular target: T1, Amyloid-beta precursor protein (Homo sapiens, UniProt P05067); experiment: Inhibition of amyloid beta (1 to 40 residues) (unknown origin) aggregation at 25 uM incubated for 72 hrs by Thioflavin T assay
Method in brief: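 Kinetic ThT aggregation format: monomeric Aβ40 (20 μM) with ThT (8 μM) and compound at a single 25 μM concentration. Fluorescence was followed over 72 h, and percent inhibition of aggregation was taken at 72 h.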

[2] = molecular target: T1, Amyloid-beta precursor protein; experiment: Inhibition of N-alpha-biotinyl-amyloid beta (1 to 42 residues) (unknown origin) oligomerization incubated for 1 hr by sandwich biotin-avidin assay
Method in brief: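 Sub-nanomolar detection of N-α-biotinyl-Aβ(1–42) oligomers using single-site NeutrAvidin capture with labeled streptavidin detection. The format recognizes multimeric (>20 kDa) oligomers but not monomer. Compounds were tested over 1–50 μM to build dose-response curves, from which IC50 was determined.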

[3] = molecular target: T1, Amyloid-beta precursor protein; experiment: Inhibition of amyloid beta (1 to 40 residues) (unknown origin) aggregation incubated for 72 hrs by Thioflavin T assay
Method in brief: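 Aβ40 (20 μM) aggregation in a kinetic format with ThT (8 μM), fluorescence read over 72 h. IC50 came from dose-response curves of percent inhibition and was collected only for compounds giving >50% inhibition at 25 μM in this assay and IC50 <50 μM in the bio-Aβ42 oligomer assay.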

T1 sequence (P05067 whole entry, the tested form may be a part): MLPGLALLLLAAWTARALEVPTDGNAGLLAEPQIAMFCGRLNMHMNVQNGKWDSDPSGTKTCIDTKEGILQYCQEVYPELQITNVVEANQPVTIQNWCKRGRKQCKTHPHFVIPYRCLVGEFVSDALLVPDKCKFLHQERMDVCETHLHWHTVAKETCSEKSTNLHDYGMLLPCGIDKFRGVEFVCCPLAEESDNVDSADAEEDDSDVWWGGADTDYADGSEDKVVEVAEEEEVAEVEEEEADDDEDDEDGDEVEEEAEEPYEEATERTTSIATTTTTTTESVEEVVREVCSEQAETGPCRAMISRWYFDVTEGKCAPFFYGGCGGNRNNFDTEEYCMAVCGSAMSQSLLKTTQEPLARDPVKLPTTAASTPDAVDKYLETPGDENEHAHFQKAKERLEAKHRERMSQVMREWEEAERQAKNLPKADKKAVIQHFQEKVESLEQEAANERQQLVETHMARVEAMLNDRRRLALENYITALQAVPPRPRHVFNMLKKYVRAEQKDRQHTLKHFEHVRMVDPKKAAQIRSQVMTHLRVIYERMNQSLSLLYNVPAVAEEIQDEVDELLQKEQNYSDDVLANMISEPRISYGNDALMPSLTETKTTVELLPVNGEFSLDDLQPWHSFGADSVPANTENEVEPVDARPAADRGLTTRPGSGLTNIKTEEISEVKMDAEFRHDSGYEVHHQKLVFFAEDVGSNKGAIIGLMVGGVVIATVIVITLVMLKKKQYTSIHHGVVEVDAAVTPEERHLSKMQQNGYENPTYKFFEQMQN

inhibition [1]	pIC50 [2]	pIC50 [3]	Compound
56.3%	< 4.30		CC1=NN(c2ccc(C(F)(F)F)cc2)C(=O)C1
26.4%	< 4.30		COc1cc(F)cc(N2N=C(C)CC2=O)c1
22.7%	< 4.30		CC1=NN(c2ccccc2C)C(=O)C1
47%	4.77		CC1=NN(c2cccc(N3CCCC3)c2)C(=O)C1
26.3%	< 4.30		CCc1ccccc1N1N=C(C)CC1=O
53.4%	5.54	4.57	CC1=NN(c2cccc(COCc3ccccc3)c2)C(=O)C1
69.6%	5.29	5.47	COc1ccc(-c2ccc(N3N=C(C)CC3=O)cc2)cc1
26.2%	< 4.30		CC1=NN(c2cc(F)ccc2C)C(=O)C1
49%	< 4.30		CC1=NN(c2ccc(C)c(F)c2)C(=O)C1
16.3%	< 4.30		CC1=NN(c2ccc(C)cc2)C(=O)C1
53.2%	5.41	4.84	CC1=NN(c2ccc(-c3cccnc3)cc2)C(=O)C1
48.2%	< 4.30		COc1cc(N2N=C(C)CC2=O)nc(OC)n1
17.2%	< 4.30		CC1=NN(c2ccccc2)C(=O)C1 [EDARAVONE]
30.9%	< 4.30		CC1=NN(c2cccc(C)c2)C(=O)C1
7.4%	< 4.30		CC1=NN(c2cc(C)ccc2C)C(=O)C1
60.6%	5.40	4.59	CC1=NN(c2ccc(-n3cccc3)cc2)C(=O)C1
20.2%	< 4.30		CC1=NN(c2cccnc2)C(=O)C1
78.7%	4.71	5.25	CC1=NN(c2ccc(-c3ccccc3)cc2)C(=O)C1
71.4%	5.46	4.71	CC1=NN(c2ccc(-n3c(-c4ccccc4)cc4ccccc43)cc2)C(=O)C1
56.2%	< 4.30		CC1=NN(c2ccc3ccccc3c2)C(=O)C1
50.7%	5.40	< 4.30	CC1=NN(c2ccc(N(c3ccccc3)c3ccccc3)cc2)C(=O)C1
39.7%	< 4.30	< 4.30	COc1cccc(N2N=C(C)CC2=O)c1
